Active and inactive are the calls of the source. The rule behind the calls is not given here.
Legend:
Mus musculus [1] = experiment: Antiinflammatory activity in C57BL/6NCrl mouse assessed as inhibition of carrageenan-induced paw edema at 10 mg/kg, ip administered 2 hrs prior to carrageenan challenge measured after 3 hrs by plethysmometry; type: functional
Outline: (§1)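 Eight-week-old male mice were dosed ip with compound (10 mg/kg), dexamethasone (2 mg/kg) or PBS-8% DMSO vehicle 2 h before carrageenan. Under medetomidine/ketamine anesthesia, 45 μL of 1.5% λ-carrageenan in saline was given intradermally into one hindpaw, with saline in the contralateral paw. Paw volume was measured by plethysmometer before and at 3 and 6 h. n = 6–12.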

J774 [2] = experiment: Downregulation of LPS-induced MCP-1 mRNA levels in mouse J774 cells after 3 to 6 hrs by qRT-PCR method; type: functional, cell-based
Outline: (§2)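 Activated J774 cells received compound at 10 μM alongside LPS. At 3, 6 or 24 h, total RNA was extracted and iNOS, IL-6 or MCP-1 mRNA was measured by TaqMan quantitative RT-PCR (40 cycles, 95 °C/60 °C) in duplicate. Levels came from a standard curve and were normalized to GAPDH. n = 4 versus LPS only.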

J774 [3] = experiment: Antiinflammatory activity in mouse J774 cells assessed as inhibition of LPS-induced nitric oxide production measured as remaining nitric oxide levels at 10 uM by Griess assay; type: functional
Outline: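 Confluent J774 monolayers were treated with LPS plus compound at 10 μM in fresh medium, 24 h. NO was read as accumulated nitrite in the medium by Griess reaction. n = 4, mean ± SEM versus cells cultured with LPS only.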

J774 [4] = experiment: Antiinflammatory activity against mouse J774 cells assessed as inhibition of LPS-induced IL-6 production measured as remaining IL-6 levels at 10 uM after 24 hrs by ELISA; type: functional
Outline: (§3)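 J774 macrophages were grown 72 h to confluence, then exposed to LPS with compound at 10 μM in fresh medium for 24 h. IL-6 and MCP-1 in the culture medium were quantified by ELISA. n = 4, mean ± SEM relative to LPS-only cells.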

J774 [5] = experiment: Downregulation of LPS-induced IL-6 expression in mouse J774 cells at 0.3 to 10 uM after 24 hrs by ELISA; type: functional, cell-based
Outline: (§4)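 LPS-stimulated J774 cells were incubated 24 h with compound at 0.3–10 μM. IL-6 and MCP-1 concentrations in the medium were determined by ELISA. Mean + SEM, n = 4, compared with LPS alone.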

J774 [6] = experiment: Downregulation of LPS-induced iNOS mRNA levels in mouse J774 cells after 6 to 24 hrs by qRT-PCR method; type: functional, cell-based; outline: as §2
J774 [7] = experiment: Antiinflammatory activity against mouse J774 cells assessed as inhibition of LPS-induced COX-2 expression measured as remaining protein levels at 10 uM after 24 hrs by Western blot analysis; type: functional
Outline: (§5)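 Murine J774 macrophages were grown 72 h to confluence in DMEM with 10% heat-inactivated FBS at 37 °C, 5% CO2. Compound was added in fresh medium with LPS for 24 h. Cells were lysed, and 20 μg protein was immunoblotted for COX-2 or iNOS with actin as the loading control, detected by chemiluminescence. n = 4, mean ± SEM versus LPS alone.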

J774 [8] = experiment: Downregulation of LPS-induced MCP-1 expression in mouse J774 cells at 0.3 to 10 uM after 24 hrs by ELISA; type: functional, cell-based; outline: as §4
J774 [9] = experiment: Downregulation of LPS-induced iNOS expression in mouse J774 cells at 0.3 to 10 uM after 24 hrs by Western blot analysis; type: functional, cell-based
Outline: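 Dose–response was run in LPS-activated J774 macrophages over 24 h, with iNOS protein detected by Western blot and actin as the loading control.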

J774 [10] = experiment: Antiinflammatory activity against mouse J774 cells assessed as inhibition of LPS-induced MCP-1 production measured as remaining MCP-1 levels at 10 uM after 24 hrs by ELISA; type: functional; outline: as §3
J774 [11] = experiment: Downregulation of LPS-induced IL-6 mRNA levels in mouse J774 cells after 6 hrs by qRT-PCR method; type: functional, cell-based; outline: as §2
J774 [12] = experiment: Antiinflammatory activity in mouse J774 cells assessed as inhibition of LPS-induced iNOS expression measured as remaining protein levels at 10 uM after 24 hrs by Western blot analysis; type: functional; outline: as §5
Mus musculus [13] = experiment: Antiinflammatory activity in C57BL/6NCrl mouse assessed as inhibition of carrageenan-induced paw edema at 10 mg/kg, ip administered 2 hrs prior to carrageenan challenge measured after 6 hrs by plethysmometry; type: functional; outline: as §1
J774 [14] = experiment: Antiinflammatory activity against mouse J774 cells assessed as inhibition of LPS-induced iNOS expression after 24 hrs by Western blot analysis; type: functional, cell-based; settings: J774, 24 h
Outline: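 Murine J774 macrophages in DMEM with 10% heat-inactivated FBS, grown 72 h to confluence, then given LPS plus compound in fresh medium for 24 h. Cells washed in ice-cold PBS and lysed; 20 μg protein per lane on Western blot for iNOS, with β-actin as loading control and chemiluminescent detection. Values relative to LPS-only cells; mean ± SEM, n = 4.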

J774 [15] = experiment: Inhibition of LPS-induced iNOS mRNA levels in mouse J774 cells after 6 hrs by qRT-PCR method; type: functional, cell-based; outline: as §2

Row | Compound | inhibition in vivo at 10 mg/kg (Mus musculus [1]) [%] | Activity (J774 [2]) | Remaining nitric oxide level (% of LPS-only control) (J774 [3]) [%] | Remaining IL-6 level (% of LPS-only) (J774 [4]) [%] | Activity (J774 [5]) | Activity (J774 [6]) | Activity (J774 [7]) [%] | Activity (J774 [8]) | Activity (J774 [9]) | Activity (J774 [10]) [%] | Activity (J774 [11]) | Activity (J774 [12]) [%] | inhibition in vivo at 10 mg/kg (Mus musculus [13]) [%] | IC50 (J774 [14]) [nM] | inhibition (J774 [15])
1 | C=C(C)[C@@H]1CC[C@]2(C(=O)O)CC[C@]3(C)[C@H](CC[C@@H]4[C@@]5(C)Cc6c[nH]nc6C(C)(C)[C@@H]5CC[C@]43C)[C@@H]12 | 27 | Active | 53.3 | 39.5 | Active | Active | 58.2 | Active | Active | 28 | Active | 27.5 | 44 | – | –
2 | C=C(C)[C@@H]1CC[C@]2(C(N)=O)CC[C@]3(C)[C@H](CC[C@@H]4[C@@]5(C)Cc6nccnc6C(C)(C)[C@@H]5CC[C@]43C)[C@@H]12 | – | – | 111.9 | 82.8 | – | – | 89.9 | – | – | 79.4 | – | 34.9 | – | – | –
3 | C=C(C)[C@@H]1CC[C@]2(CO)CC[C@]3(C)[C@H](CC[C@@H]4[C@@]5(C)CC[C@H](O)C(C)(C)[C@@H]5CC[C@]43C)[C@@H]12 [BETULIN] | – | – | 47.9 | 133.9 | – | – | 175.1 | – | – | 206.5 | – | 63.4 | – | – | –
4 | CC1(C)CC[C@]23CC[C@]4(C)[C@H](CC[C@@H]5[C@@]6(C)Cc7c([nH]c8ccc(F)cc78)C(C)(C)[C@@H]6CC[C@]54C)[C@H]2C1OC3 | – | – | 122.6 | 99.3 | – | – | 91.8 | – | – | 108.5 | – | 83.9 | – | – | –
5 | CCC(=O)OC[C@]12CC[C@]3(C(C)C)C1=C1[C@H](C[C@@H]4[C@@]5(C)CC[C@H](OC(=O)CC)C(C)(C)[C@@H]5CC[C@@]4(C)[C@]1(C)CC2)n1c(=O)n(C)c(=O)n13 | – | – | 55.7 | 60 | – | – | 43 | – | – | 80.3 | – | 50.5 | – | – | –
6 | C=C(C)[C@@H]1CC[C@]2(C(=O)O)CC[C@]3(C)[C@H](CC[C@@H]4[C@@]5(C)CC[C@H](O)C(C)(C)[C@@H]5CC[C@]43C)[C@@H]12 [BETULINIC ACID] | – | – | 69 | 66.1 | – | – | 96 | – | – | 98.5 | – | 57.6 | – | – | –
7 | C=C(C)[C@@H]1CC[C@]2(C(=O)O)CC[C@]3(C)[C@H](CC[C@@H]4[C@@]5(C)CCC(=O)C(C)(C)[C@@H]5CC[C@]43C)[C@@H]12 [BETUNOLIC ACID] | – | – | 45.3 | 87.1 | – | – | 107.1 | – | – | 118 | – | 38.3 | – | – | –
8 | C=C(C)[C@@H]1CC[C@]2(C=O)CC[C@]3(C)[C@H](CC[C@@H]4[C@@]5(C)Cc6cnoc6C(C)(C)[C@@H]5CC[C@]43C)[C@@H]12 | – | – | 113.1 | 91.4 | – | – | 49.6 | – | – | 102.1 | – | 57.5 | – | – | –
9 | C=C(C)[C@@H]1CC[C@]2(C(=O)O)CC[C@]3(C)[C@H](CC[C@@H]4[C@@]5(C)Cc6nccnc6C(C)(C)[C@@H]5CC[C@]43C)[C@@H]12 | – | – | – | – | – | – | – | – | – | – | – | – | – | 300 | inactive

Reference: ChEMBL document CHEMBL3797069, “Betulin Derivatives Effectively Suppress Inflammation in Vitro and in Vivo” (J Nat Prod, 2016)
